{"source": "ChEMBL document CHEMBL1123309", "about": "“Esters and lactones of phenolic amino carboxylic acids: prodrugs for iron chelation” (J Med Chem, 1986)", "key": {"Mus musculus [1]": {"tested_on": "Mus musculus", "assay": "BDF1 male mice were administered with the compound and number of survivors was determined at a dose 200 mg/kg peroral out of 10 tested", "format": "functional", "settings": "route oral", "procedure,_shortened": "(§1)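 Male BDF1 mice were iron-loaded by transfusion of canine red cells. The cells were heparinised, washed twice in isotonic saline and heated at 50 °C for 30 min. Dosing started two days after the last transfusion, once daily for 7 consecutive days. Compounds were given in distilled water or as a fine aqueous suspension with Polysorbate 80 (2% final). Toxic signs were recorded daily and survivors counted per group.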"}, "Mus musculus [2]": {"tested_on": "Mus musculus", "assay": "BDF1 male mice were administered with 200 mg/kg po and percent change in iron levels was determined in Feces", "format": "functional", "procedure,_shortened": "(§2)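 Hypertransfused male BDF1 mice (canine red cells, washed and heated at 50 °C for 30 min) were dosed orally for 7 days with compound in distilled water or a fine suspension with Polysorbate 80 (2% final). Daily group urine and pooled feces (1 N HCl digest, 90 °C, 30 min, triplicate) were collected, and liver and spleen were homogenized. Iron was measured by atomic absorption and reported as % change vs transfused control.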"}, "Mus musculus [3]": {"tested_on": "Mus musculus", "assay": "BDF1 male mice were administered with 200 mg/kg po and percent change in iron levels was determined in Liver", "format": "functional", "procedure,_shortened": "as §2"}, "Mus musculus [4]": {"tested_on": "Mus musculus", "assay": "BDF1 male mice were administered with 200 mg/kg ip and percent change in iron levels was determined in Feces", "format": "functional", "settings": "route intraperitoneal", "procedure,_shortened": "(§3)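 Male BDF1 mice made iron-overloaded by transfusion of washed, heat-treated (50 °C, 30 min) canine red cells. Dosing began 2 days after the last transfusion, once daily for 7 days, in distilled water or 2% Polysorbate 80 suspension. Daily group urine was collected. Pooled feces were digested in 1 N HCl (90 °C, 30 min). Liver and spleen were homogenized in saline. Iron was measured by atomic absorption and expressed as % change vs transfused controls.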"}, "Mus musculus [5]": {"tested_on": "Mus musculus", "assay": "BDF1 male mice were administered with 200 mg/kg po and percent change in iron levels was determined in Spleen", "format": "functional", "procedure,_shortened": "as §2"}, "Mus musculus [6]": {"tested_on": "Mus musculus", "assay": "BDF1 male mice were administered with the compound and number of survivors was determined at a dose 200 mg/kg ip out of 10 tested", "format": "functional", "settings": "route intraperitoneal", "procedure,_shortened": "as §1"}, "Mus musculus [7]": {"tested_on": "Mus musculus", "assay": "BDF1 male mice were administered with 200 mg/kg poand percent change in iron levels was determined in Urine", "format": "functional", "procedure,_shortened": "as §2"}, "Mus musculus [8]": {"tested_on": "Mus musculus", "assay": "BDF1 male mice were administered with 200 mg/kg ip and percent change in iron levels was determined in Urine", "format": "functional", "settings": "route intraperitoneal", "procedure,_shortened": "as §3"}, "Mus musculus [9]": {"tested_on": "Mus musculus", "assay": "BDF1 male mice were administered with 200 mg/kg ip and percent change in iron levels was determined in Liver", "format": "functional", "settings": "route intraperitoneal", "procedure,_shortened": "as §3"}, "Mus musculus [10]": {"tested_on": "Mus musculus", "assay": "BDF1 male mice were administered with 200 mg/kg ip and percent change in iron levels was determined in Spleen", "format": "functional", "settings": "route intraperitoneal", "procedure,_shortened": "as §3"}, "Mus musculus [11]": {"tested_on": "Mus musculus", "assay": "BDF1 male mice were administered with 200 mg/kg orally and percent change in iron levels was determined in spleen", "format": "functional", "settings": "route oral", "procedure,_shortened": "as §3"}, "[12]": {"assay": "Half life was determined at pH 10.5 in the presence of Fe(III) Half life was determined Titrimetrically", "format": "ADME", "settings": "pH 7.5; in the assay text read “pH 7.5” for “pH 10.5”", "procedure,_shortened": "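Metal and chelator were each 5 × 10⁻⁴ M. Constant pH was held with 0.05 M NaOH. Hydrolysis rate came from base consumption, with first-order kinetics.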"}, "Mus musculus [13]": {"tested_on": "Mus musculus", "assay": "BDF1 male mice were administered with 200 mg/kg orally and percent change in iron levels was determined in faeces", "format": "functional, Feces", "settings": "route oral", "procedure,_shortened": "as §3"}, "Mus musculus [14]": {"tested_on": "Mus musculus", "assay": "BDF1 male mice were administered with 200 mg/kg orally and percent change in iron levels was determined in liver", "format": "functional", "settings": "route oral", "procedure,_shortened": "as §3"}, "Mus musculus [15]": {"tested_on": "Mus musculus", "assay": "BDF1 male mice were administered with 25 mg/kg orally and percent change in iron levels was determined in faeces", "format": "functional, Feces", "settings": "dose 100 mg/kg; route intraperitoneal; in the assay text read “100 mg/kg intraperitoneally” for “25 mg/kg orally”"}, "[16]": {"assay": "First order rate constant was determined Spectrophotometrically at pH 7.5 in the presence of Fe(III)"}, "Mus musculus [17]": {"tested_on": "Mus musculus", "assay": "BDF1 male mice were administered with 25 mg/kg orally and percent change in iron levels was determined in urine", "format": "functional", "settings": "dose 100 mg/kg; route intraperitoneal; in the assay text read “100 mg/kg intraperitoneally” for “25 mg/kg orally”"}, "[18]": {"assay": "Half life was determined at pH 7.5 in the presence of Fe(III) Half life was determined Spectrophotometrically"}, "Mus musculus [19]": {"tested_on": "Mus musculus", "assay": "BDF1 male mice were administered with the compound and number of survivors was determined at a dose 100 mg/kg intraperitoneally out of 10 tested", "format": "functional", "settings": "route intraperitoneal", "procedure,_shortened": "as §1"}, "Mus musculus [20]": {"tested_on": "Mus musculus", "assay": "BDF1 male mice were administered with 100 mg/kg orally and percent change in iron levels was determined in spleen", "format": "functional", "settings": "route intraperitoneal, in the assay text read “intraperitoneally” for “orally”", "procedure,_shortened": "as §3"}, "[21]": {"assay": "First order rate constant was determined Titrimetrically) at pH 7.5 in the presence of Fe(III)"}}, "note": "Several values for one entry are separate records, joined by “and”; a condition that tells them apart may be missing. Equal entries are not always repeated."}
{"smiles": "CC(C)(C)OC(=O)CN(CCN(CC(=O)OC(C)(C)C)Cc1ccccc1O)Cc1ccccc1O", "values": [{"measurement": "No. of survivors", "setting": "Mus musculus [1]", "result": 10}, {"measurement": "Iron change", "setting": "Mus musculus [2]", "result": -13, "unit": "%"}, {"measurement": "Iron change", "setting": "Mus musculus [3]", "result": 6, "unit": "%"}, {"measurement": "Iron change", "setting": "Mus musculus [4]", "result": -1, "unit": "%"}, {"measurement": "Iron change", "setting": "Mus musculus [5]", "result": 5, "unit": "%"}, {"measurement": "No. of survivors", "setting": "Mus musculus [6]", "result": 10}, {"measurement": "Iron change", "setting": "Mus musculus [7]", "result": -27, "unit": "%"}, {"measurement": "Iron change", "setting": "Mus musculus [8]", "result": -1, "unit": "%"}, {"measurement": "Iron change", "setting": "Mus musculus [9]", "result": 10, "unit": "%"}, {"measurement": "Iron change", "setting": "Mus musculus [10]", "result": -5, "unit": "%"}]}
{"smiles": "CCOC(=O)CN(CCN(CC(=O)OCC)Cc1ccccc1O)Cc1ccccc1O", "values": [{"measurement": "No. of survivors", "setting": "Mus musculus [1]", "result": 8}, {"measurement": "Iron change", "setting": "Mus musculus [11]", "result": -34, "unit": "%"}, {"measurement": "half-life", "setting": "[12]", "result": 34.8, "unit": "min"}, {"measurement": "Iron change", "setting": "Mus musculus [13]", "result": -77, "unit": "%"}, {"measurement": "Iron change", "setting": "Mus musculus [14]", "result": "-49% and -63%"}, {"measurement": "Iron change", "setting": "Mus musculus [15]", "result": 26, "unit": "%"}, {"measurement": "10E2 k1", "setting": "[16]", "result": 1.14, "unit": "min⁻¹"}, {"measurement": "Iron change", "setting": "Mus musculus [17]", "result": 240, "unit": "%"}, {"measurement": "half-life", "setting": "[18]", "result": 60.6, "unit": "min"}, {"measurement": "No. of survivors", "setting": "Mus musculus [19]", "result": 10}, {"measurement": "Iron change", "setting": "Mus musculus [20]", "result": 4, "unit": "%"}, {"measurement": "10E2 k1", "setting": "[21]", "result": 1.99, "unit": "min⁻¹"}]}
